According to ChEMBL document CHEMBL1135669, “Improving the oral efficacy of CNS drug candidates: discovery of highly orally efficacious piperidinyl piperidine M2 muscarinic receptor antagonists” (J Med Chem, 2002):
Active and inactive are the calls of the source.

Assays:
[1] = target: T1, Muscarinic acetylcholine receptor M2 (Homo sapiens, UniProt P08172); assay: Binding affinity for human Muscarinic acetylcholine receptor M2
T1 sequence (P08172 whole entry): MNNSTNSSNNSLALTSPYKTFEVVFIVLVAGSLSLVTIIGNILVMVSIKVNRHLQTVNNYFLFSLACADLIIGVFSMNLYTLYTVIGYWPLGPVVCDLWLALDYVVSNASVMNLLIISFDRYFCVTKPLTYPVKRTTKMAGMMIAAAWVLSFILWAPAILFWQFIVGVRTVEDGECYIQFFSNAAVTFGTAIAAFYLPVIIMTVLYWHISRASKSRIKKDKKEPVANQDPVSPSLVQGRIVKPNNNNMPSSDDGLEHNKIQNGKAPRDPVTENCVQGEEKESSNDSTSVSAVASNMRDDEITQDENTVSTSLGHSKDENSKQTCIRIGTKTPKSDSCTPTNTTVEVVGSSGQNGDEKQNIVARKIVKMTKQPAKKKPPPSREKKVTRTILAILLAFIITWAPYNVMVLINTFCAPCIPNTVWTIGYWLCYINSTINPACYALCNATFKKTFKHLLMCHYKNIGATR

Rattus norvegicus [2] = assay: ACh released compared with baseline (100%) in rat striatum after peroral administration (0-2 h,10 mg/kg, 20% HPbetaCD) using microdialysis assay; format: functional
Outline: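 Rat striatal microdialysis: single oral dose of 10 mg/kg in 20% HPβCD vehicle. ACh in dialysate collected from 0 to 2 h, expressed as % of preinjection baseline (baseline = 100%). ACh release is measured in the presence of neostigmine. Stimulation over baseline was judged by Duncan's Multiple Range Statistic.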

Homo sapiens = species: Homo sapiens; assay: Percent of Parent compound remaining after 20 min incubation with human liver microsomes (Human microsomal stability); format: functional
Outline: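 Compounds at 10 μg/mL were incubated with human liver microsomes for 20 min. Metabolic stability is reported as % parent compound remaining.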

Rattus norvegicus [3] = assay: Orally active dose in passive avoidance response (PAR); format: functional
Outline: (§1)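 Rat passive avoidance response, a reference-memory cognitive paradigm, with oral dosing. The value is the orally active dose in mg/kg, defined as a significant change in latency over vehicle (4% MC), p < 0.05 by Dunnett's T test, n = 36.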

[4] = Area under curve (high throughput single measurement) after peroral administration (10 mg/kg, 0-6 hr) in rat was determined; conditions: in vivo, po
Rattus norvegicus [5] = assay: ACh released compared with baseline (100%) in rat striatum after iv administration (0-2 h,10 mg/kg, 20% HPbetaCD) using microdialysis assay; format: functional
Rattus norvegicus [6] = assay: Orally active dose in passive avoidance response (PAR); inactive; format: functional, organism-based; outline: as §1

Row | SMILES | Ki [1] [nM] | Activity (Rattus norvegicus [2]) [%] | also measured
1 | CC(=C1CCN(C2CCN(C(=O)c3cccc(C)c3N)CC2)CC1)c1ccc([S+]([O-])C(C)C)cc1 (single isomer, unassigned; (-)) | 12 | – | –
2 | CC(=C1CCN(C2CCN(C(=O)c3ccc(F)c4ccccc34)CC2)CC1)c1ccc([S+]([O-])C(C)C)cc1 (single isomer, unassigned; (+)) | 1.3 | 179 | –
3 | CC(=C1CCN(C2CCN(C(=O)c3cccc(C)c3N)CC2)CC1)c1ccc([S+]([O-])C(C)C)cc1 (stereo in doubt; 14) [listing 1 of 2 here] | – | – | Activity (Homo sapiens): 64%
4 | CC(=C1CCN(C2CCN(C(=O)c3ccc(F)c4ccccc34)CC2)CC1)c1ccc([S+]([O-])C(C)C)cc1 (stereo in doubt; 13) [listing 1 of 2 here] | 2.7 | – | –
5 | CC(C)S(=O)(=O)c1ccc(CC2CCN(C3CCN(C(=O)c4ccc(F)c5ccccc45)CC3)CC2)cc1 | 221 | – | –
6 | CC(=C1CCN(C2CCN(C(=O)c3cccc(C)c3N)CC2)CC1)c1ccc(S(=O)(=O)C(C)C)cc1 | 32 | – | Activity (Homo sapiens): 80%
7 | COc1ccc(S(=O)(=O)c2ccc(C3(C4CCN(C5CCN(C(=O)c6ccc(F)c7ccccc67)CC5)CC4)OCCO3)cc2)cc1 | – | 180 | PAR (Rattus norvegicus [3]): 0.1 mg/kg
8 | CC(=C1CCN(C2CCN(C(=O)c3ccc(F)c4ccccc34)CC2)CC1)c1ccc(S(=O)(=O)C(C)C)cc1 | 9.6 | – | Activity (Homo sapiens): 74%
9 | Cc1cccc(C(=O)N2CCC(N3CCC(Cc4ccc(S(=O)(=O)c5cccc(Cl)c5)cc4)CC3)CC2)c1N [SCH-211803] | – | 180 | AUC at 6 h [4]: 908 ng·h/mL; PAR (Rattus norvegicus [3]): 0.001 mg/kg
10 | CC(=C1CCN(C2CCN(C(=O)c3cccc(C)c3N)CC2)CC1)c1ccc([S+]([O-])C(C)C)cc1 (stereo in doubt; 14) [listing 2 of 2 here] | 6.6 | – | –
11 | CC(=C1CCN(C2CCN(C(=O)c3ccc(F)c4ccccc34)CC2)CC1)c1ccc([S+]([O-])C(C)C)cc1 (stereo in doubt; 13) [listing 2 of 2 here] | – | – | Activity (Homo sapiens): 66%
12 | CC(=C1CCN(C2CCN(C(=O)c3cccc(C)c3N)CC2)CC1)c1ccc([S+]([O-])C(C)C)cc1 (single isomer, unassigned; (+)) | 0.89 | 225 | PAR (Rattus norvegicus [3]): 0.0001 mg/kg
13 | CC(C)Sc1ccc(CC2CCN(C3CCN(C(=O)c4cccc5ccccc45)CC3)CC2)cc1 | – | 110 | Activity (Rattus norvegicus [5]): 210%; Activity (Rattus norvegicus [6]): inactive
14 | CC(=C1CCN(C2CCN(C(=O)c3ccc(F)c4ccccc34)CC2)CC1)c1ccc([S+]([O-])C(C)C)cc1 (single isomer, unassigned; (-)) | 2.4 | 155 | –
